Reference: ChEMBL document CHEMBL4364285 (J Med Chem, 2019)
Active and inactive are the calls of the source. The calls are words filed in the database; no cut-off is given here.

Legend:
THP-1 = test: Inhibition of TPA-induced TNFalpha production in human THP1 cells at 3 uM by ELISA relative to control; assay type: functional
Cereblon isoform 4 = molecular target: T1, Cereblon isoform 4 (Magnetospirillum gryphiswaldense, UniProt A4TVL0); test: Inhibition of MANT-uracil binding to wild-type Magnetospirillum gryphiswaldense CRBN isoform 4 by FRET assay
T1 sequence (A4TVL0 whole entry): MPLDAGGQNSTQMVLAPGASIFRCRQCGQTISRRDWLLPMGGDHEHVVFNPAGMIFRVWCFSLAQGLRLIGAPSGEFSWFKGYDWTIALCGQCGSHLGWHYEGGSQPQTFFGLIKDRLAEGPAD
Method in brief: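 Wild-type MsCI4 FRET binding assay, following an earlier protocol. Compounds were dissolved in DMSO, or in water or bicarbonate buffer where soluble. Ki values were derived from the binding curves.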

[1] = molecular target: Protein cereblon/Zinc finger protein Aiolos (Homo sapiens) (UniProt Q96SW2+Q9UKT9); test: Inhibition of CRBN-mediated IKFZ3 degradation in human OPM2 cells measured after 24 hrs by Western blot analysis; assay type: cell-based
[2] = Solubility of the compound in water; assay type: physicochemical; conditions: buffer
[3] = Solubility of the compound in bicarbonate buffer; assay type: physicochemical
[4] = Terminal elimination half life in healthy human at 50 to 400 mg, po at pH 7.4; assay type: ADME, organism-based; conditions: in vivo, read-out: beta t1/2

Chain of Protein cereblon/Zinc finger protein Aiolos (Homo sapiens) (Q96SW2 whole entry, looked up): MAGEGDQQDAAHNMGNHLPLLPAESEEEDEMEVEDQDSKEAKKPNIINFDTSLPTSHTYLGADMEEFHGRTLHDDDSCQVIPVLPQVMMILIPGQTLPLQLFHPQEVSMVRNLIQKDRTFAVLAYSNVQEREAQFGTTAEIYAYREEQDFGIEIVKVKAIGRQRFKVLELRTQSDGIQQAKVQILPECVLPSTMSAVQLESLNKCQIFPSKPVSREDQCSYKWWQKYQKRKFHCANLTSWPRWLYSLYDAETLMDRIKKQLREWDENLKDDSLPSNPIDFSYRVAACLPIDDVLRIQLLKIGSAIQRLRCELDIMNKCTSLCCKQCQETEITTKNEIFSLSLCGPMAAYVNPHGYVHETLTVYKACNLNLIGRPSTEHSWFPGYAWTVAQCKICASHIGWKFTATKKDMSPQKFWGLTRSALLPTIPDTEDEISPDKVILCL
Chain of Protein cereblon/Zinc finger protein Aiolos (Homo sapiens) (Q9UKT9 whole entry, looked up): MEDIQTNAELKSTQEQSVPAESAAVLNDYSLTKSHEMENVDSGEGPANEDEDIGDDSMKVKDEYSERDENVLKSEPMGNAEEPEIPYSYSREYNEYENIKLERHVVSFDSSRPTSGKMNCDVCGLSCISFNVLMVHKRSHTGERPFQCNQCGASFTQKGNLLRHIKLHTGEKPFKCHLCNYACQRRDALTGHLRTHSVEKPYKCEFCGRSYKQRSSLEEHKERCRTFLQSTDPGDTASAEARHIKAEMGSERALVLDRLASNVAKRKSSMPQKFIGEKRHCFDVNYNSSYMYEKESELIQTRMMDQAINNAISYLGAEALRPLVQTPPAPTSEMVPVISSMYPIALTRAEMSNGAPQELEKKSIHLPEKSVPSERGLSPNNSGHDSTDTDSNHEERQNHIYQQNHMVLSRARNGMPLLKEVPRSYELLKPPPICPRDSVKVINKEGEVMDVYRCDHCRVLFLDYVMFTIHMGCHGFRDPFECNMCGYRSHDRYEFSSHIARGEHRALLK

SMILES	Ki (Cereblon isoform 4) [µM]	inhibition [1]	further results
O=C1CCC(NC(=O)c2ccccc2C(=O)O)C(=O)N1 (stereo unspecified)			inhibition at 3 µM (THP-1): 80%
O=C1CC(N2C(=O)c3cccc([N+](=O)[O-])c3C2=O)C(=O)N1 (stereo unspecified)	> 40	inactive	
NC[C@H]1CC[C@@H](COC(=O)NC2CCC(=O)NC2=O)CC1.O=C(O)C(F)(F)F (stereo partly specified)		inactive	solubility [2]: Soluble
Nc1cccc2c1C(=O)N(C1CCC(=O)NC1=O)C2=O (stereo unspecified) [POMALIDOMIDE]	0.8		
O=C(/C=C/c1ccccc1)NC1CC(=O)NC1=O (stereo unspecified)	20		
Nc1cccc2c1C(=O)N(C1CC(=O)NC1=O)C2=O (stereo unspecified)	> 40		
O=C1CCC(NC(=O)OC[C@@H]2CCCN2)C(=O)N1 (stereo partly specified)	45	inactive	
Nc1cccc2c1CN(C1CCC(=O)NC1=O)C2=O (stereo unspecified) [LENALIDOMIDE]	3.1		
O=C1CC(NC(=O)OC[C@@H]2CCCN2)C(=O)N1 (stereo partly specified)		inactive	
O=C1CC(NC(=O)Cc2ccccc2)C(=O)N1 (stereo unspecified)	> 40	inactive	
O=C1CC(NC(=O)c2sc3cccc(Cl)c3c2Cl)C(=O)N1 (stereo unspecified)	20	inactive	
O=C1CC(N2C(=O)c3ccc([N+](=O)[O-])cc3C2=O)C(=O)N1 (stereo unspecified)	11	inactive	
CC(C)=CC(=O)NC1CC(=O)NC1=O (stereo unspecified)	> 40	inactive	
O=C(O)CCC(=O)NCc1ccc(COC(=O)NC2CC(=O)NC2=O)cc1 (stereo unspecified)	12	inactive	solubility [3]: > 200 mM
O=C1CC(NC(=O)c2cc([N+](=O)[O-])cc([N+](=O)[O-])c2)C(=O)N1 (stereo unspecified)	> 99	inactive	
O=C1CC(NC(=O)OCc2ccccc2)C(=O)N1 (stereo unspecified)	4		
O=C1CC(NC(=O)c2sc3ccccc3c2Cl)C(=O)N1 (stereo unspecified)	> 40	inactive	
O=C1CCC(N2C(=O)c3ccccc3C2=O)C(=O)N1 (stereo unspecified) [THALIDOMIDE]			half-life [4]: 5.5 to 7.3 h
NC[C@H]1CC[C@@H](COC(=O)NC2CC(=O)NC2=O)CC1.O=C(O)C(F)(F)F (stereo partly specified)		inactive	solubility [2]: Soluble
O=C1CCC(N2C(=O)c3ccc([N+](=O)[O-])cc3C2=O)C(=O)N1 (stereo unspecified)	9	inactive	
O=C1CCC(N2C(=O)c3cccc([N+](=O)[O-])c3C2=O)C(=O)N1 (stereo unspecified)	> 40	inactive	
NCc1ccc(COC(=O)NC2CC(=O)NC2=O)cc1.O=C(O)C(F)(F)F (stereo unspecified)	12	inactive	solubility [2]: Soluble
O=C(O)CCC(=O)NCc1ccc(COC(=O)NC2CCC(=O)NC2=O)cc1 (stereo unspecified)	36	inactive	solubility [3]: > 200 mM
